From ChEMBL document CHEMBL1125604, “Synthesis and antitumor evaluations of symmetrically and unsymmetrically substituted 1,4-bis[(aminoalkyl)amino]anthracene-9,10-diones and 1,4-bis[(aminoalkyl)amino]-5,8-dihydroxyanthracene-9,10-diones” (J Med Chem, 1991)
In brackets after ≈: the same amount, converted by molar mass.

Tests used:
L1210 = assay: The compound was tested for its antitumor activity against L1210 cells; assay type: functional; details: Mus musculus, read-out: ID50 (the source's name)
Mus musculus [1] = assay: At 12.5 mg/kg dose CDF1 mice were injected ip on (1,5,9) days after tumor transplantation to evaluate mean survival time; assay type: functional; details: route intraperitoneal
Outline: (§1)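 CDF1 mice were inoculated ip with 10^6 murine leukemia cells on day 0. Drug was given ip starting 24 h later, on the day schedule listed in each line. Mice were checked daily for toxicity and survival, and day of death was recorded over a 60-day study. The result is reported as mean survival time of treated mice divided by that of controls, ×100.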

Mus musculus [2] = assay: At 25 mg/kg dose CDF1 mice were injected ip on (1,5) days after tumor transplantation to evaluate mean survival time; assay type: functional; details: route intraperitoneal; outline: as §1
Mus musculus [3] = assay: At 50 mg/kg dose CDF1 mice were injected ip on (1,5) days after tumor transplantation to evaluate mean survival time; assay type: functional; details: route intraperitoneal; outline: as §1
Mus musculus [4] = assay: At 50 mg/kg dose CDF1 mice were injected ip on (1,5,9) days after tumor transplantation to evaluate mean survival time; assay type: functional; details: route intraperitoneal; outline: as §1
Mus musculus [5] = assay: At 25 mg/kg dose CDF1 mice were injected ip on (1,5,9) days after tumor transplantation to evaluate mean survival time; assay type: functional; details: route intraperitoneal; outline: as §1
Mus musculus [6] = assay: At 6.25 mg/kg dose CDF1 mice were injected ip on (1,5,9) days after tumor transplantation to evaluate mean survival time; assay type: functional; details: route intraperitoneal; outline: as §1
Homo sapiens [7] = species: Homo sapiens; assay: Inhibition of cellular growth was evaluated in vitro against human colon carcinoma subline resistant to DOXO (LOVO/DOXO).; assay type: functional, organism-based
Outline: (§2)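 LOVO and LOVO/DOXO cells were grown at 37 °C under 5% CO2 in Ham's F12 with 20% fetal calf serum. They were plated at 2.5 × 10³ cells/dish and exposed continuously to drug for 144 h. Growth inhibition was read by MTT assay, and the ID50 (drug concentration giving 50% inhibition of growth versus control) was derived.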

Homo sapiens [8] = species: Homo sapiens; assay: Inhibition of cellular growth was evaluated in vitro against human colon carcinoma LOVO; assay type: functional; outline: as §2
Mus musculus [9] = assay: At 12.5 mg/kg dose CDF1 mice were injected ip on (1) days after tumor transplantation to evaluate mean survival time; assay type: functional; details: route intraperitoneal; outline: as §1
Mus musculus [10] = assay: At 25 mg/kg dose CDF1 mice were injected ip on (1) days after tumor transplantation to evaluate mean survival time; assay type: functional; details: route intraperitoneal; outline: as §1
Mus musculus [11] = assay: At 50 mg/kg dose CDF1 mice were injected ip on 1 day after tumor transplantation to evaluate mean survival time; assay type: functional; details: route intraperitoneal; outline: as §1
Mus musculus [12] = assay: At 5 mg/kg dose CDF1 mice were injected ip on (1,5) days after tumor transplantation to evaluate mean survival time; assay type: functional; details: route intraperitoneal; outline: as §1
Homo sapiens [13] = species: Homo sapiens; assay: Inhibition of cellular growth was evaluated in vitro against human colon carcinoma LOVO.; assay type: functional, organism-based; outline: as §2

SMILES | IC50 (L1210) [µg/mL] | T/C (Mus musculus [1]) [%] | T/C (Mus musculus [4]) [%] | T/C (Mus musculus [5]) [%] | IC50 (Homo sapiens [7]) [µg/mL] | other results
CN(C)CCNc1ccc(NCCCCN)c2c1C(=O)c1ccccc1C2=O | 0.0045 (≈ 0.0118 µM) | 113 |  |  |  | T/C (Mus musculus [2]): 111%; T/C (Mus musculus [3]): 64%
CN(C)CCNc1ccc(NCCNCCO)c2c1C(=O)c1ccccc1C2=O | 0.0038 (≈ 0.00958 µM) |  | 145 | 148 |  | 
CN(C)CCNc1ccc(NCCNCCO)c2c1C(=O)c1c(O)ccc(O)c1C2=O | 0.00017 (≈ 0.000397 µM) | 187 |  | 244 | 0.024 (≈ 0.056 µM) | T/C (Mus musculus [6]): 188%; IC50 (Homo sapiens [8]): 0.001 µg/mL (≈ 0.00233 µM)
CN(C)CCNc1ccc(N(C)CCN(C)C)c2c1C(=O)c1ccccc1C2=O | 0.5 (≈ 1.27 µM) |  | 127 |  |  | T/C (Mus musculus [2]): 108%
CN(C)CCN(C)c1ccc(N(C)CCN(C)C)c2c1C(=O)c1ccccc1C2=O | 4.6 (≈ 11.3 µM) |  |  |  |  | T/C (Mus musculus [9]): 103%; T/C (Mus musculus [10]): 100%; T/C (Mus musculus [11]): 95%
NCCCCNc1ccc(NCCNCCO)c2c1C(=O)c1c(O)ccc(O)c1C2=O | 0.0007 (≈ 0.00163 µM) |  |  |  |  | T/C (Mus musculus [12]): 138%
O=C1c2ccccc2C(=O)c2c(NC3CC3)ccc(NC3CC3)c21 | > 10 | 112 |  | 107 |  | T/C (Mus musculus [6]): 100%
CN(C)CCNc1ccc(NCCN)c2c1C(=O)c1ccccc1C2=O | 0.03 (≈ 0.0851 µM) | 129 | 180 | 150 |  | 
O=C1c2ccccc2C(=O)c2c(NCCNCCO)ccc(NCCNCCO)c21 [AMETANTRONE] | 0.01 (≈ 0.0242 µM) | 177 | 146 | 252 | 44.8 (≈ 109 µM) | IC50 (Homo sapiens [13]): 0.283 µg/mL (≈ 0.685 µM)
COc1cccc2c1C(=O)c1c(O)c3c(c(O)c1C2=O)C[C@@](O)(C(=O)CO)C[C@@H]3O[C@H]1C[C@H](N)[C@H](O)[C@H](C)O1 [DOXORUBICIN] |  |  |  |  | 3.84 (≈ 7.07 µM) | IC50 (Homo sapiens [13]): 0.0247 µg/mL (≈ 0.0454 µM)
O=C1c2c(O)ccc(O)c2C(=O)c2c(NCCNCCO)ccc(NCCNCCO)c21 [MITOXANTRONE] |  |  |  |  | 0.274 (≈ 0.616 µM) | IC50 (Homo sapiens [13]): 0.0055 µg/mL (≈ 0.0124 µM)
